Here are results for four compounds from ChEMBL document CHEMBL2086276, “Synthesis and evaluation of mutual prodrugs of ibuprofen with menthol, thymol and eugenol” (Eur J Med Chem, 2012).

SMILES strings stand for the structures.

Data set [1] can be described thus: Octanol-buffer partition coefficient, log P of the compound by HPLC analysis. Format: physicochemical. An outline of the steps:
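100 mg compound in 10 mL aqueous phase plus 10 mL octanol, shaken 1 h, left 2 h at 25 °C. Each phase quantified by HPLC: C18 column, […], 1.0 mL/min, UV 254 nm. Partition coefficient = organic-phase over aqueous-phase concentration; also computed in silico.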

The nature of data set [2]: Chemical stability of the compound assessed as hydrolysis in HCl buffer at pH 1.2 by HPLC analysis. Type of data set: physicochemical. In short, it runs like this:
(§1)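 Hydrolysis at 37 °C in sealed screw-cap vials in a water bath; pH 1.2 HCl, pH 7.4 phosphate or pH 10.0 NaOH buffer, 20 mM total buffer, ionic strength held at 0.5 M with KCl. Sampled at 15, 30, 60, 120, 240 min; ester and ibuprofen quantified by HPLC. Pseudo-first-order Kobs = 2.303/t·log(a/(a−x)); t1/2 = 0.693/Kobs.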

A short description of data set [3]: Half life of the compound in phosphate buffer at pH 7.4. Type of data set: physicochemical. An outline of the steps:
as §1

A short description of data set [4]: Half life of the compound in NaOH buffer at pH 10 by HPLC analysis. Format: physicochemical. In short, it runs like this:
as §1

Data set [5] concerns Rattus norvegicus. Put plainly: Antiinflammatory activity in po dosed Wistar rat assessed as inhibition of carrageenan-induced paw edema at dose molecularly equivalent to ibuprofen administered 30 mins prior to carrageenan challenge measured after 1 hr. Type of data set: functional.
Data set [6] deals with Rattus norvegicus. The data set is described as follows: Antiinflammatory activity in po dosed Wistar rat assessed as inhibition of carrageenan-induced paw edema at dose molecularly equivalent to ibuprofen administered 30 mins prior to carrageenan challenge measured after 2 hrs. Type of data set: functional. (In general: The carrageenan paw model is a standard test of acute inflammation.)

The test system of data set [7] is Rattus norvegicus. Put plainly: Antiinflammatory activity in po dosed Wistar rat assessed as inhibition of carrageenan-induced paw edema at dose molecularly equivalent to ibuprofen administered 30 mins prior to carrageenan challenge measured after 3 hrs. Format: functional.
Data set [8] relates to Rattus norvegicus. The data set is described as follows: Antiinflammatory activity in po dosed Wistar rat assessed as inhibition of carrageenan-induced paw edema at dose molecularly equivalent to ibuprofen administered 30 mins prior to carrageenan challenge measured after 4 hrs. Format: functional.
The subject of data set [9] is Rattus norvegicus. The data set is described as follows: Antiinflammatory activity in po dosed Wistar rat assessed as inhibition of carrageenan-induced paw edema at dose molecularly equivalent to ibuprofen administered 30 mins prior to carrageenan challenge measured after 5 hrs. Type of data set: functional.
The test system of data set [10] is Rattus norvegicus. The data set is described as follows: Antiinflammatory activity in po dosed Wistar rat assessed as inhibition of carrageenan-induced paw edema at dose molecularly equivalent to ibuprofen administered 30 mins prior to carrageenan challenge measured after 6 hrs. Format: functional.
For data set [11], the system named is Rattus norvegicus. Put plainly: Gastrotoxicity in 24 hrs fasted po dosed Wistar rat assessed as ulcer index at dose molecularly equivalent to ibuprofen after 6 hrs. The note with it: in vivo. Type of data set: toxicity, organism-based. In short, it runs like this:
(§2)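 Rats fasted 24 h, then dosed orally as suspension in 0.5% acacia, 150 mg/kg ibuprofen or molar equivalent of prodrug; n = 6 per group. Killed 6 h after dosing, food and water then ad libitum. Stomach opened, rinsed with 5 mL saline, inspected under magnifier, ulcers scored by severity; ulcer index is the group mean, ± SEM.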

Data set [12] has as its system Rattus norvegicus. The data set is described as follows: Gastrotoxicity in 24 hrs fasted Wistar rat assessed as ulcer index at 150 mg/kg, po after 6 hrs. Particulars: in vivo. Set-up: dose 150 mg/kg, route oral. Type of data set: toxicity, organism-based. In short, it runs like this:
as §2

The subject of data set [13] is Rattus norvegicus. Put plainly: Antiinflammatory activity in Wistar rat model assessed as inhibition of carrageenan-induced paw edema at 20 mg/kg, po administered 30 mins prior to carrageenan challenge measured after 5 hrs. Format: functional.
Data set [14] concerns Rattus norvegicus. The data set is described as follows: Antiinflammatory activity in Wistar rat model assessed as inhibition of carrageenan-induced paw edema at 20 mg/kg, po administered 30 mins prior to carrageenan challenge measured after 4 hrs. Type of data set: functional.
Data set [15] has as its system Rattus norvegicus. The data set is described as follows: Antiinflammatory activity in Wistar rat model assessed as inhibition of carrageenan-induced paw edema at 20 mg/kg, po administered 30 mins prior to carrageenan challenge measured after 1 hr. Type of data set: functional.
In data set [16] the test system is Rattus norvegicus. The data set is described as follows: Antiinflammatory activity in Wistar rat model assessed as inhibition of carrageenan-induced paw edema at 20 mg/kg, po administered 30 mins prior to carrageenan challenge measured after 2 hrs. Format: functional.
For data set [17], the system named is Rattus norvegicus. The data set is described as follows: Antiinflammatory activity in Wistar rat model assessed as inhibition of carrageenan-induced paw edema at 20 mg/kg, po administered 30 mins prior to carrageenan challenge measured after 3 hrs. Format: functional.
The subject of data set [18] is Rattus norvegicus. The data set is described as follows: Antiinflammatory activity in Wistar rat model assessed as inhibition of carrageenan-induced paw edema at 20 mg/kg, po administered 30 mins prior to carrageenan challenge measured after 6 hrs. Type of data set: functional.

As usually defined, the logP is a log measure of how a compound divides between an organic and an aqueous phase. The low end stands for lower lipophilicity, the high end for higher lipophilicity. By half-life is commonly meant the time in which the quantity being followed falls by half. Higher therefore signals slow loss. For `CC(C)Cc1ccc(C(C)C(=O)OC2CC(C)CCC2C(C)C)cc1` (stereo unspecified), in data set [1], the logP was determined as 6.69. Besides, the Stability entry in [2] is recorded as “Stable”. Besides, the values for the half-life in [3] and in [4] were 6.01 h and 2.72 h, respectively. Also, the “inhibition (INH)” value with Rattus norvegicus [5] turned out to be 31.58%; in the data set on Rattus norvegicus [6] it was 34.08%; in the data set with Rattus norvegicus [7], 48.49%; in the data set with Rattus norvegicus [8], 55%; with Rattus norvegicus [9], 64.01%; in the data set on Rattus norvegicus [10], 66.84%. Further, the UI in the data set on Rattus norvegicus [11] was found to be 0.91.
With `Cc1ccc(C(C)C)c(OC(=O)C(C)c2ccc(CC(C)C)cc2)c1` (racemic), in data set [1], the logP was found to be 6.27. In data set [2], the Stability entry is reported as “Stable”. The half-life turned out to be 5.19 h in data set [3] and 2.42 h in data set [4]. Further, the “inhibition (INH)” value in the data set with Rattus norvegicus [5] was found to be 29.36%; in the data set on Rattus norvegicus [6], 32.52%; in the data set on Rattus norvegicus [7] it was 47.63%; in the data set on Rattus norvegicus [8] it was 55.17%; in the data set on Rattus norvegicus [9] it was 61.5%; with Rattus norvegicus [10] it was 64.01%. For the same compound, the UI with Rattus norvegicus [11] was 0.83.
In the case of `C=CCc1ccc(OC(=O)C(C)c2ccc(CC(C)C)cc2)c(OC)c1` (racemic), the logP in [1] is 5.63. In addition, the Stability entry in data set [2] is recorded as “Stable”. The half-life worked out at 2.84 h in [3] and 1.34 h in data set [4]. The “inhibition (INH)” value turned out to be 27.93% with Rattus norvegicus [5]; 31.43% in the data set with Rattus norvegicus [6]; 48.06% in the data set with Rattus norvegicus [7]; 55.26% in the data set on Rattus norvegicus [8]; 56.17% in the data set with Rattus norvegicus [9]; 60.33% in the data set on Rattus norvegicus [10]. Also, in the data set on Rattus norvegicus [11], the UI is recorded as 1.08.
One may read the inhibition in vivo as the change of the read-out against control, counted positive when it falls. Take `CC(C)Cc1ccc(C(C)C(=O)O)cc1` (racemic) [IBUPROFEN]: the UI in the data set with Rattus norvegicus [12] is listed as 2.41. Besides, the inhibition in vivo at 20 mg/kg in the data set with Rattus norvegicus [13] came to 46.8%; with Rattus norvegicus [14], 44%; in the data set with Rattus norvegicus [15], 18.3%; in the data set with Rattus norvegicus [16], 22.1%; in the data set on Rattus norvegicus [17] it was 40.9%; in the data set with Rattus norvegicus [18], 47.6%. Moreover, the logP in [1] amounted to 3.71.
